In ChEMBL document CHEMBL1926584, “Pterocarpanquinones, aza-pterocarpanquinone and derivatives: synthesis, antineoplasic activity on human malignant cell lines and antileishmanial activity on Leishmania amazonensis” (Bioorg Med Chem, 2011):

What was measured:
K562 = assay: Antineoplastic activity against human K562 cells after 72 hrs by MTT assay; format: functional, cell-based; details: K562, 72 h
Summary of the method: (§1)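 Tumour lines kept in RPMI 1640 with 10% FBS, 2 mM glutamine, penicillin/streptomycin, 37 °C, 5% CO2. Seeded at 10^5 cells/mL (adherent) or 3×10^5 cells/mL (leukemia). Compounds 0.1–25 µg/mL in DMSO 1%, 72 h. Vehicle controls got equal DMSO. MTT 0.5 mg/mL for 3 h, formazan dissolved in DMSO, absorbance at 595 nm. Doxorubicin 0.01–5 µg/mL as positive control.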

HL-60 = assay: Antineoplastic activity against human HL60 cells after 72 hrs by MTT assay; format: functional, cell-based; details: HL-60, 72 h; summary of the method: as §1
SF-295 = assay: Antineoplastic activity against human SF295 cells after 72 hrs by MTT assay; format: functional, cell-based; details: SF-295, 72 h; summary of the method: as §1
HCT-8 = assay: Antineoplastic activity against human HCT8 cells after 72 hrs by MTT assay; format: functional, cell-based; details: HCT-8, 72 h; summary of the method: as §1
MDA-MB-435 [1] = assay: Antineoplastic activity against human MDA-MB-435 cells after 72 hrs by MTT assay; format: functional, cell-based; details: MDA-MB-435, 72 h; summary of the method: as §1
PBMC [2] = assay: Selectivity index, ratio of IC50 for PHA activated human PBMC cells to IC50 for human SF295 cells; format: functional
Leishmania amazonensis [3] = assay: Antileishmanial activity against Leishmania amazonensis promastigotes after 72 hrs by MTT assay; format: functional, organism-based
Summary of the method: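 Promastigotes grown at 26 °C in Schneider's medium with 10% FBS. Inoculum 1.0×10^6/ml, compounds 0–20 µM, 72 h at 26 °C. MTT (5 mg/mL solution) added for 2 h, then DMSO, OD at 570 nm. Pentamidine isethionate as reference. Experiments repeated at least three times; IC50 derived by software fitting.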

J774 = assay: Cytotoxicity against mouse J774 cells after 72 hrs by MTT assay; format: cell-based; details: J774, 72 h
Summary of the method: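 J774 murine macrophages (2×10^6 in 200 µL) incubated with a range of compound concentrations for 72 h at 37 °C/5% CO2. Viability by MTT. Pentamidine isethionate as reference. Experiments repeated at least three times.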

PBMC [4] = assay: Selectivity index, ratio of IC50 for PHA activated human PBMC cells to IC50 for human HCT8 cells; format: functional
PBMC [5] = assay: Selectivity index, ratio of IC50 for PHA activated human PBMC cells to IC50 for human HL60 cells; format: functional
Leishmania amazonensis [6] = assay: Antileishmanial activity against Leishmania amazonensis amastigotes infected in BALB/c mouse peritoneal macrophages after 72 hrs by microscopy; format: functional, organism-based
Summary of the method: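 Resident BALB/c peritoneal macrophages in RPMI, 2×10^6/mL, 1 h at 37 °C, 5% CO2. Infected with stationary-phase promastigotes at 3:1 parasite/macrophage for 3 h, then washed with PBS. Compounds 0–20 µM in duplicate for 72 h. Hematological stain and light microscopy, amastigotes counted in ≥100 macrophages. Pentamidine reference. Repeated at least three times.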

PBMC [7] = assay: Cytotoxicity against PHA activated human PBMC cells after 72 hrs by MTT assay; format: cell-based
Summary of the method: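 PBMC isolated from heparinized blood of healthy non-smoking donors (drug-free ≥15 days) by Ficoll-Hypaque density-gradient centrifugation. Plated at 3×10^5 cells/mL in RPMI 1640 with 20% FBS, glutamine and antibiotics, 37 °C, 5% CO2. Phytohemagglutinin (3%) added at start. After 24 h, compounds 0.1–25 µg/mL in DMSO 1% added for 72 h. MTT read-out at 595 nm.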

PBMC [8] = assay: Selectivity index, ratio of IC50 for PHA activated human PBMC cells to IC50 for human MDA-MB-435 cells; format: functional
PBMC [9] = assay: Selectivity index, ratio of IC50 for PHA activated human PBMC cells to IC50 for human K562 cells; format: functional
MDA-MB-435 [10] = assay: Ratio of doxorubicin IC50 to compound IC50 for human MDA-MB-435 cells; format: functional

Structure (SMILES) | IC50 (K562) [µM] | IC50 (HL-60) [µM] | IC50 (SF-295) [µM] | IC50 (HCT-8) [µM] | IC50 (MDA-MB-435 [1]) [µM] | Ratio IC50 (PBMC [2]) | IC50 (Leishmania amazonensis [3]) [µM] | IC50 (J774) [µM] | Ratio IC50 (PBMC [4]) | Ratio IC50 (PBMC [5]) | IC50 (Leishmania amazonensis [6]) [µM] | IC50 (PBMC [7]) [µM] | Ratio IC50 (PBMC [8]) | Ratio IC50 (PBMC [9]) | Ratio IC50 (MDA-MB-435 [10])
c1ccc2c(c1)O[C@@H]1c3ccccc3OC[C@H]21 | > 112 | > 112 | > 112 | > 112 | > 112 | – | – | – | – | – | – | – | – | – | –
c1ccc2c(c1)CC[C@@H]1c3ccccc3O[C@H]21 | > 112 | > 112 | > 112 | > 112 | > 112 | – | – | – | – | – | – | – | – | – | –
Cc1ccc(S(=O)(=O)N2c3ccccc3[C@H]3COc4ccccc4[C@H]32)cc1 | 6.4 | 6.1 | 31.5 | 9 | 5 | – | – | – | – | – | – | – | – | – | –
Cc1ccc(S(=O)(=O)N2c3ccccc3[C@H]3CCc4ccccc4[C@H]32)cc1 | 1.9 | 1 | > 62.5 | 3 | 0.5 | 0.11 | 4.85 | 23 | 2.4 | 7.2 | 2.15 | 7.2 | 14.4 | – | –
O=C1C2=C(OCC=C2)C(=O)c2ccccc21 | – | 0.5 | 2.3 | 2.8 | 1.8 | 0.6 | – | – | 0.5 | 2.8 | – | < 1.4 | 0.78 | – | –
COc1ccc2c(c1)O[C@@H]1C3=C(OC[C@H]21)C(=O)c1ccccc1C3=O (racemic) | 3.3 | 3.5 | 17.7 | 10.4 | 11.4 | 0.44 | 2.85 | 49.5 | 0.75 | 2.22 | > 20 | 7.8 | 0.68 | 9.4 | –
COC(=O)c1ccc2c(c1)[C@H]1COC3=C(C(=O)c4ccccc4C3=O)[C@H]1O2 (racemic) | 8 | 4.1 | > 13 | > 13 | > 13 | – | 2.8 | 22.5 | – | – | 0.5 | – | – | – | –
COc1cc(C=O)cc2c1O[C@@H]1C3=C(OC[C@H]21)C(=O)c1ccccc1C3=O (racemic) | 13.5 | 3 | 7.4 | 6 | 10.7 | 0.8 | 1.27 | 18 | 1 | 2 | 1.25 | 6 | 0.56 | – | –
COc1c2c(c(OC)c3ccccc13)[C@H]1Oc3ccccc3[C@H]1CO2 (racemic) | 13.5 | 17.4 | 22.4 | 21.2 | 30.8 | – | – | – | – | – | – | – | – | – | –
Cc1ccc(S(=O)(=O)N2c3ccccc3[C@H]3COC4=C(C(=O)c5ccccc5C4=O)[C@H]32)cc1 (racemic) | 5.5 | 7.4 | 3.9 | 0.6 | 0.4 | 5.92 | 15 | > 100 | 38.5 | 3.12 | > 20 | 23 | 57.7 | 4.33 | 2
COc1c2c(c(OC)c3ccccc13)[C@@H]1[C@H](CO2)c2ccccc2N1S(=O)(=O)c1ccc(C)cc1 (racemic) | 46.7 | > 51 | > 51 | > 51 | > 51 | – | – | – | – | – | – | – | – | – | –
O=C1C2=C(C(=O)c3ccccc31)[C@H]1Oc3ccc([N+](=O)[O-])cc3[C@H]1CO2 (racemic) | – | 6.3 | 8.9 | 8.3 | 17.4 | 0.96 | 1.07 | 12.1 | 1.06 | 1.36 | 1.85 | 8.6 | 0.49 | – | –
O=C1C2=C(C(=O)c3ccccc31)[C@H]1Oc3ccccc3[C@H]1CO2 (racemic) [PTEROCARPANQUINONE] | – | 1.3 | 3.6 | 2.6 | 2.3 | 5.5 | 1.73 | 18.5 | 7.7 | 15.4 | 1.45 | > 20 | 8.7 | 12 | 0.42
COc1cccc2c1C(=O)c1c(O)c3c(c(O)c1C2=O)C[C@@](O)(C(=O)CO)C[C@@H]3O[C@H]1C[C@H](N)[C@H](O)[C@H](C)O1 [DOXORUBICIN] | 1.67 | 0.04 | – | – | – | – | – | – | – | – | – | – | – | – | –
N=C(N)c1ccc(OCCCCCOc2ccc(C(=N)N)cc2)cc1 [PENTAMIDINE] | – | – | – | – | – | – | 2.2 | 70 | – | – | 1.5 | – | – | – | –
